Values after ≈ are worked out from the molar mass of the structure shown. Active and inactive are the calls of the source. No cut-off for these calls is given here.
Key:
[1] = molecular target: T1, Protein tyrosine phosphatase type IVA 3 (Homo sapiens, UniProt O75365); assay: Inhibition of PRL3 (unknown origin) using DiFMUP as fluorogenic phosphate substrate assessed as DiFMUP dephosphorylation
[2] = Solubility in buffer assessed as light scattering; type: physicochemical
Method in brief: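 Light scattering of compounds in phosphatase assay buffer was measured by nephelometry against a buffer blank, across the concentration range used for IC50 determination.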

HEK293 [3] = assay: Cytotoxicity against human HEK293 cells expressing human PRL-3 at 50 to 75 uM after 16 hrs by MTT assay; type: cell-based; details: hek293, 16 h
Method in brief: (§1)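 Tetracycline-induced stable HEK293 Flp-In T-REx lines (PRL-1, PRL-2, PRL-3 or empty vector) were seeded at 10000 cells/well. After 24 h, compound or DMSO was added for 16 h. MTT was then added in fresh medium for 4 h at 37 °C, formazan dissolved in DMSO, and A570 read. Data were normalized to DMSO vehicle, run in triplicate in ≥2 independent experiments, with two-sided t-test versus vehicle.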

[4] = molecular target: T1, Protein tyrosine phosphatase type IVA 3; details: HEK293, 75 uM
Homo sapiens [5] = organism: Homo sapiens; assay: Selectivity index, 1 - (inhibition of PRL3/inhibition of VHR) at 50 uM
Homo sapiens [6] = organism: Homo sapiens; assay: Selectivity index, 1 - (inhibition of PRL3/inhibition of PTP1B) at 50 uM
Homo sapiens [7] = organism: Homo sapiens; assay: Selectivity index, 1 - (inhibition of PRL3/inhibition of TCPTP) at 50 uM
HEK293 [8] = assay: Cytotoxicity against human HEK293 cells expressing human PRL-1 at 50 to 75 uM after 16 hrs by MTT assay; type: cell-based; details: hek293, 16 h; method in brief: as §1
HEK293 [9] = assay: Cytotoxicity against human HEK293 cells expressing human PRL-2 at 50 to 75 uM after 16 hrs by MTT assay; type: cell-based; details: hek293, 16 h; method in brief: as §1
HEK293 [10] = assay: Cytotoxicity against human HEK293 cells expressing empty vector at 75 uM after 16 hrs by MTT assay; type: cell-based; details: hek293, 16 h; method in brief: as §1
HEK293 [11] = assay: Effect on cell proliferation of human HEK293 cells expressing human PRL-3 at 50 uM after 1 to 9 days by MTT assay; type: functional, cell-based
Method in brief: (§2)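 Stable HEK293 lines (PRL-3 or empty vector) were seeded at 1500 cells/well in tetracycline-containing growth medium. Compound or DMSO vehicle was added immediately after seeding. On each indicated day, MTT was added for 4 h at 37 °C, formazan dissolved in DMSO, and absorbance read at 570 nm, in triplicate.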

HEK293 [12] = assay: Effect on cell proliferation of human HEK293 cells expressing empty vector at 50 uM after 1 to 9 days by MTT assay; type: cell-based; details: hek293, 50 µM; method in brief: as §2
[13] = Drug localization in plasma membrane of HEK293 cells transfected with mKate-PRL-3 at 50 uM incubated for 30 mins by confocal microscopy; type: ADME; details: human, hek293, 0.5 h
Method in brief: (§3)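 HEK293 cells were transfected with 0.1 μg mKate-PRL-3 18 h before imaging. Confocal imaging used a 63× oil objective, with mKate excited at 561 nm and compound at 405 nm.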

[14] = Drug localization in inner membrane compartments of HEK293 cells transfected with mKate-PRL-3 at 50 uM incubated for 30 mins by confocal microscopy; type: ADME; details: human, hek293, 0.5 h; method in brief: as §3
[15] = molecular target: T1, Protein tyrosine phosphatase type IVA 3; details: HEK293, 50 uM
[16] = molecular target: T1, Protein tyrosine phosphatase type IVA 3; details: HEK293, 12 uM
[17] = molecular target: T1, Protein tyrosine phosphatase type IVA 3; details: HEK293, 50 uM; remark: listed apart in the source
[18] = molecular target: T1, Protein tyrosine phosphatase type IVA 3; details: HEK293, 35 uM
[19] = molecular target: T1, Protein tyrosine phosphatase type IVA 3; details: HEK293, 25 uM
[20] = molecular target: T1, Protein tyrosine phosphatase type IVA 3; details: HEK293, 12 uM; remark: listed apart in the source
[21] = molecular target: T2, Protein tyrosine phosphatase type IVA 2 (Homo sapiens) (UniProt Q12974); details: HEK293, 50 uM
T2 sequence (whole entry): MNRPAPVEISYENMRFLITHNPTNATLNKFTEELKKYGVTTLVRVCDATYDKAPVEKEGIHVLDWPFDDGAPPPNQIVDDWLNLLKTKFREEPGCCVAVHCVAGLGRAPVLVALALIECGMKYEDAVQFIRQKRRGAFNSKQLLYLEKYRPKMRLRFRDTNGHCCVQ

[22] = molecular target: T3, Protein tyrosine phosphatase type IVA 1 (Homo sapiens) (UniProt Q93096); details: HEK293, 50 uM
T3 sequence (whole entry): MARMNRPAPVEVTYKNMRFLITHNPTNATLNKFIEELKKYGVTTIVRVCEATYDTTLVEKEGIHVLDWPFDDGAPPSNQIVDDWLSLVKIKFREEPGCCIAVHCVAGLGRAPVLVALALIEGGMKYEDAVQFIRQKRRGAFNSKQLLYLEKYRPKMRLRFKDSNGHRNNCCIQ

[23] = molecular target: T4, Protein tyrosine phosphatase type IVA 2 (Homo sapiens, UniProt Q12974); assay: Inhibition of PRL2 (unknown origin) using DiFMUP as fluorogenic phosphate substrate assessed as DiFMUP dephosphorylation
T4 sequence (Q12974 whole entry): T2 sequence (whole entry)

[24] = molecular target: T5, Protein tyrosine phosphatase type IVA 1 (Homo sapiens, UniProt Q93096); assay: Inhibition of PRL1 (unknown origin) using DiFMUP as fluorogenic phosphate substrate assessed as DiFMUP dephosphorylation
T5 sequence (Q93096 whole entry): T3 sequence (whole entry)

HEK293 [25] = assay: Inhibition of cell proliferation of human HEK293 cells expressing human PRL-3 at 20 uM after 1 to 9 days by MTT assay; type: functional, cell-based; method in brief: as §2
HEK293 [26] = assay: Inhibition of cell proliferation of human HEK293 cells expressing empty vector at 20 uM after 1 to 9 days by MTT assay; type: cell-based; details: hek293, 20 µM; method in brief: as §2

T1 sequence (O75365 whole entry): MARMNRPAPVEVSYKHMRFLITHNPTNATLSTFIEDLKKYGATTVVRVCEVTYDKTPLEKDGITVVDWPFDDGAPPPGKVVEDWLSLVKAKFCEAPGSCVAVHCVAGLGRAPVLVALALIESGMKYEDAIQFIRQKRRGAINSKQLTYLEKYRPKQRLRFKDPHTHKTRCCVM

| solubility kinetic [2] | solubility [2] | SMILES | IC50 ([1]; read-out: IC50) | Activity (HEK293 [3]) | Selectivity index (Homo sapiens [5]) | Selectivity index (Homo sapiens [6]) | Selectivity index (Homo sapiens [7]) | Activity (HEK293 [8]) | Activity (HEK293 [9]) | other results |
| --- | --- | --- | --- | --- | --- | --- | --- | --- | --- | --- |
| 335 µM (≈ 111 µg/mL) | – | O=C1NC(=S)S/C1=C/c1ccc(-c2ccccc2C(=O)O)o1 | 53 µM | Non-toxic | 0.54 | 0.34 | 0.22 | – | – | inhibition [4]: inactive |
| – | soluble | O=C(O)c1ccc[n+]2c([O-])c(-c3ccccc3)sc12 | – | Non-toxic | 0.25 | 0.25 | 0.1 | Non-toxic | Non-toxic | – |
| – | soluble | Nc1c[nH]c(=O)c2cc(-c3ccccc3)sc12 | – | Non-toxic | – | – | – | Non-toxic | Non-toxic | inhibition (HEK293 [25]): Active; Activity (HEK293 [26]): Toxic |

The next lines start with the molecule.

| SMILES | solubility kinetic [2] | solubility [2] | IC50 ([1]; read-out: IC50) | Activity (HEK293 [3]) | Selectivity index (Homo sapiens [5]) | Selectivity index (Homo sapiens [6]) | Selectivity index (Homo sapiens [7]) | Activity (HEK293 [8]) | Activity (HEK293 [9]) | other results |
| --- | --- | --- | --- | --- | --- | --- | --- | --- | --- | --- |
| C=CCOC(=O)/C(C#N)=C/c1ccc(O)c(Br)c1 | 311 µM (≈ 95.8 µg/mL) | – | – | Non-toxic | – | – | – | Non-toxic | Non-toxic | Activity (HEK293 [10]): Toxic |
| C=CCOC(=O)/C(C#N)=C/c1cc(Br)c(O)c(OC)c1 | 138 µM (≈ 46.7 µg/mL) | – | – | Non-toxic | – | – | – | Non-toxic | Non-toxic | Activity (HEK293 [11]): inactive; Activity (HEK293 [12]): Non-toxic; Drug uptake [13]: Active; Drug uptake [14]: Not Active; inhibition [4]: Active; inhibition [15]: Active; inhibition [16]: inactive; inhibition [17]: Active; inhibition [18]: Active; inhibition [19]: Active; inhibition [20]: inactive; inhibition [21]: Active; inhibition [22]: Active |
| C=CCOC(=O)/C(C#N)=C/c1ccc(OC)cc1 | – | – | – | – | – | – | – | – | – | IC50 [1]: Not Active; IC50 [23]: Not Active; IC50 [24]: Not Active |
| COC(=O)/C(C#N)=C/c1ccc(O)c(Br)c1 | – | – | – | – | – | – | – | – | – | Drug uptake [13]: Active; Drug uptake [14]: Active |
| CCOC(=O)/C(C#N)=C/c1cc(Br)c(O)c(Br)c1 | – | soluble | 109 µM | Toxic | 0.44 | 0.48 | 0.24 | Toxic | Toxic | IC50 ([23]; read-out: IC50): 109 µM; IC50 ([24]; read-out: IC50): 89.1 µM |
| COc1cc(/C=C(\C#N)C(=O)OC(C)C)cc(Br)c1O | 144 µM (≈ 49 µg/mL) | – | 69.4 µM | Non-toxic | 0.24 | 0.08 | -0.29 | Non-toxic | Non-toxic | IC50 ([23]; read-out: IC50): 69.4 µM; IC50 ([24]; read-out: IC50): 56.7 µM |

From ChEMBL document CHEMBL3393058 (Eur J Med Chem, 2014)
